Common to all, as to type: functional, cell-based
The test system of one test is DU-145. Put plainly: Cytotoxicity against human androgen-independent DU145 cells assessed as inhibition of cell viability after 3 days by WST-1 cell proliferation assay. Conditions: DU-145, 72 h. Put shortly:
(§1)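 Human prostate cancer cells (LNCaP androgen-dependent; PC-3 and DU145 androgen-independent) were exposed to drug for 3 days, and viability was read by WST-1 proliferation assay. IC50 was taken as the drug concentration giving 50% inhibition of cell viability, reported as mean ± standard error of the mean.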
In general terms: Tetrazolium dyes change colour on reduction, which living cells bring about.

A further test concerns PC-3. The experiment in a line: Cytotoxicity against human androgen-independent PC3 cells assessed as cell cell viability after 3 days by WST-1 cell proliferation assay. Conditions: PC-3, 72 h. In short, it runs like this: as §1
The next test relates to LNCaP. Put plainly: Cytotoxicity against human androgen-dependent LNCAP cells assessed as inhibition of cell viability after 3 days by WST-1 cell proliferation assay. The settings on record: 72 h. Put shortly:
as §1

The text below walks through data of ChEMBL document CHEMBL3621054, “A new class of hybrid anticancer agents inspired by the synergistic effects of curcumin and genistein: Design, synthesis, and anti-proliferative evaluation” (Bioorg Med Chem Lett, 2015).

Each structure is given as a SMILES string.

In general, IC50 refers to the point on the concentration scale where inhibition reaches its midpoint. In the case of `CCCCCn1ccnc1/C=C/C(=O)/C=C/c1coc2ccccc2c1=O`, the IC50 in the test with DU-145 was determined as 2.7 µM; in the test on PC-3, 2100 nM; in the test on LNCaP it was 1800 nM.
Turning to `CCn1ccnc1/C=C/C(=O)/C=C/c1coc2ccccc2c1=O`, the concentration for half-maximal inhibition (IC50) stood at 3 µM in the test with DU-145, 1800 nM in the test with PC-3 and 1000 nM with LNCaP.
The corresponding values for `O=c1c(-c2ccc(O)cc2)coc2cc(O)cc(O)c12` [GENISTEIN] are above 100 µM, 68600 nM and 37400 nM.
The corresponding values for `CCC(C)n1ccnc1/C=C/C(=O)/C=C/c1coc2ccccc2c1=O` (configuration not stated) are 3.3 µM, 1800 nM and 1300 nM.
The matching figures for `O=c1c(O)c(-c2ccc(O)c(O)c2)oc2cc(O)cc(O)c12` [QUERCETIN]: above 100 µM, above 100000 nM and 45500 nM.
Regarding `CCCC(C)n1ccnc1/C=C/C(=O)/C=C/c1coc2ccccc2c1=O` (configuration not stated), the values for the half-inhibitory concentration (IC50) in the test with DU-145, with PC-3 and with LNCaP were 1.4 µM, 3200 nM and 3900 nM, respectively.
The matching figures for `Cn1ccnc1/C=C/C(=O)/C=C/c1coc2ccccc2c1=O`: 4.5 µM, 2800 nM and 2300 nM.
The matching figures for `CCCCn1ccnc1/C=C/C(=O)/C=C/c1coc2ccccc2c1=O`: 4.3 µM, 2000 nM and 2000 nM.
The matching figures for `CCCn1ccnc1/C=C/C(=O)/C=C/c1coc2ccccc2c1=O`: 4.6 µM, 2400 nM and 2100 nM.
`COc1cc(/C=C/C(=O)CC(=O)/C=C/c2ccc(O)c(OC)c2)ccc1O` [CURCUMIN]: in the test with LNCaP, the IC50 is 12100 nM.
Take `CC(C)CCn1ccnc1/C=C/C(=O)/C=C/c1coc2ccccc2c1=O`: the IC50 with DU-145 turned out to be 5.8 µM; in the test on PC-3 it was 3600 nM; in the test on LNCaP, 4000 nM.
Take `CC(C)n1ccnc1/C=C/C(=O)/C=C/c1coc2ccccc2c1=O`: the IC50 with DU-145 worked out at 3.3 µM; in the test with PC-3 it was 2300 nM; with LNCaP, 1200 nM.
The matching figures for `CCC(CC)n1ccnc1/C=C/C(=O)/C=C/c1coc2ccccc2c1=O`: 5.2 µM, 2900 nM and 2800 nM.
